Compound activity as filed in PubChem.
Sampled rows, rich in hits. Any-hit rate of the full collection: about 1.5%.
EBI2 antag = blocks human EBI2 receptor beta-arrestin signaling; P32249; EBI2 beta-arrestin recruitment, luminescence, 7a,25-OHC stimulated; inhibition, % at 5 µM; hit rate 0.81% among 360,000; AID 651636; in the data active = inhibition above about 38%;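 note: enzyme fragment complementation signal reports receptor beta-arrestin coupling in cells; 0% = agonist plus DMSO wells and 100% = wells without agonist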
Target sequence (P32249 whole entry, looked up, the tested form may be a part): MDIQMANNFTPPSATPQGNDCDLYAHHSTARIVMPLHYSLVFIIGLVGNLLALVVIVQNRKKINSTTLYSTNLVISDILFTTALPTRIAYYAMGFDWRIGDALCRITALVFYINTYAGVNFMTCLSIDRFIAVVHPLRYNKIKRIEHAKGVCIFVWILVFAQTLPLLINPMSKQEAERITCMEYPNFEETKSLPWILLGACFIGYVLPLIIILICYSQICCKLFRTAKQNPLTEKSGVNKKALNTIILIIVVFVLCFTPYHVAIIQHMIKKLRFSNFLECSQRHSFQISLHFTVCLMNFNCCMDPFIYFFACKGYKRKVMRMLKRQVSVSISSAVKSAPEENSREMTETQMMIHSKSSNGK
CCR6 antag = blocks CCL20-driven beta-arrestin recruitment at human CCR6 | hit rate 0.49% among 340,000 | inhibition, % at 20 µM | CHO-K1 CCR6 PathHunter beta-arrestin, luminescence, CCL20-stimulated | P51684;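 active = compounds whose inhibition of the agonist-driven luminescence signal at 20 µM reaches about 50%, limit read from the data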;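 note: cells stimulated with CCL20 at 14 nM final; plate controls were DMSO with CCL20 for no effect and DMSO without agonist for full effect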
Target sequence (P51684 whole entry, looked up): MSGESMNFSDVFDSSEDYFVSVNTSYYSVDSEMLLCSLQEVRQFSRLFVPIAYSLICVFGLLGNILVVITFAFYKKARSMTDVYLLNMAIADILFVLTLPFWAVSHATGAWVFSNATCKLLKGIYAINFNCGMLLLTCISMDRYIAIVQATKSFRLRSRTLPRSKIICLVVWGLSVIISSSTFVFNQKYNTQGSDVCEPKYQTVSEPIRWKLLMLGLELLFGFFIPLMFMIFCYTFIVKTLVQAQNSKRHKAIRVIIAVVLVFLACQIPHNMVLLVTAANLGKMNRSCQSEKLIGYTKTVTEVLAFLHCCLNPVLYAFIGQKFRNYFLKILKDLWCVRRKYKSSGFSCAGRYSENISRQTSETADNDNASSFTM
APJ agonist = APJ receptor agonism; P35414; CHO-K1 APJ PathHunter beta-arrestin, luminescence; 0% DMSO wells, 100% apelin; activation, % at 20 µM; hit rate 0.11% among 330,000;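 active = activation more than six SD over the plate average, tested at 20 µM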;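 note: 0% = DMSO alone and 100% = apelin-13 at 10 nM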
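Assay system: engineered CHO-K1 APJ arrestin reporter cells; Amount: 1000 CHO-K1 reporter cells seeded per well; Dosing: one dose, 20 µM compound, 1% DMSO; Times: compound stimulation 90 min at 25 °C, detection 60 min; Measured by: luminescent beta-gal fragment complementation, chemiluminescent substrate; Read-out: APJ–arrestin association signal; Controls: DMSO vs Apelin-13 10 nM.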
APJ antagonist = blocks the human apelin receptor APJ | P35414 | CHO-K1 APJ beta-arrestin complementation, luminescence | inhibition, % at 20 µM | hit rate 0.32% among 330,000 | AID 2521;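 active = inhibition above about 40% at 20 µM, limit read from the data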;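 note: cells challenged with 10 nM apelin-13 agonist together with compound; plate controls were apelin-13 plus DMSO wells for no effect and DMSO wells lacking apelin-13 for full effect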
CXCR6 inh = inhibitors of human CXCR6 receptor; CHO-K1 PathHunter CXCR6 beta-arrestin, luminescence; hit rate 0.36% among 360,000; O00574; inhibition, % at 20 µM; in the data active = inhibition above about 34%, passing the limit was not always enough;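 note: antagonist mode with CXCL16 agonist at 10 nM final; 0% = 10 nM CXCL16 with DMSO and 100% = unstimulated wells without agonist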
EBI2 antag conf = EBI2 (human) antagonism, single concentration confirmation. inhibition, % at 5 µM. hit rate 29% among 2,400. AID 651997. shares compounds with EBI2 antag. EBI2 beta-arrestin luminescence, 7a,25-OHC antagonism;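 active = inhibition of at least 50%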
EBI2 ag = EBI2 agonism counter-screen. EBI2-expressing cells, agonist mode, luminescence, 60 min; 0% vehicle, 100% 7α,25-dihydroxycholesterol control. 2,400 tested, under 10 active. activation, % at 5 µM. shares compounds with EBI2 antag;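 active = activation of at least 50%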
bGal cs = beta-galactosidase inhibition counter-screen | purified beta-galactosidase, luminescent Galacton Star, 15 min | inhibition, % at 5 µM | shares compounds with EBI2 antag | AID 652176 | hit rate 1% among 2,400;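 active = replicate-average signal at least 3 plate SD below neutral wells, shown as high inhibition, flagging enzyme-inhibiting false positives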;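 note: 0% = DMSO wells with enzyme and 100% = wells lacking enzyme; higher means stronger loss of beta-gal luminescence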
Numbers without * were called inactive; x = not tested or not shown.

SMILES	EBI2 antag	CCR6 antag	APJ agonist	APJ antagonist	CXCR6 inh	EBI2 antag conf	EBI2 ag	bGal cs
CCOC(=O)C1(CC2CCCCO2)CCN(C(=O)Nc2ccc(SC)cc2)CC1 (stereo not drawn)	40.4*	13.8	-3.6	7.7	2.9	18.8	0.7	2.2
O=[N+]([O-])c1ccccc1Nc1ccccc1	5.2	21.5	-4.1	23.6	13.3	x	x	x
Cc1ccsc1C1Nc2ccc3ncccc3c2C2=C1C(=O)CC(C)(C)C2 (stereo not drawn)	93.6*	18.0	0.0	-17.9	12.5	75.9*	-0.2	3.4
C=CCC[C@@H](CCCCC)OC(=O)/C=C/[C@H](O)[C@@H](O)C[C@H](O)CC=C	-2.9	x	x	x	13.4	x	x	x
COc1ccc(OCCNC(=O)C(c2ccccc2)c2ccccc2)cc1	85.0*	17.4	-2.8	-5.8	-4.9	52.4*	-1.5	-9.9
CCc1nc2c(OCc3ccc(F)cc3)cccn2c1N(C)C(=O)CC(C)C	1.5	x	x	x	1.1	x	x	x
Cc1cc(OCC(=O)N(C)Cc2ccccc2)ccc1Br	91.4*	23.3	-0.8	14.2	2.4	86.7*	-1.0	8.2
Cc1cc2ccccn2c1C(=O)c1nc(N2CCOCC2)ncc1Cl	3.2	-4.7	-0.4	4.2	-0.2	x	x	x
COc1cc2ccccc2cc1C(=O)Nc1ccc(C)cc1	30.8	-15.1	-1.5	4.3	4.7	x	x	x
CCOC(=O)N1CCN(C(=O)/C=C/c2ccc(OC)c(OC)c2)CC1	28.5	10.9	1.7	-2.5	9.1	x	x	x
Cc1ccc(S(=O)(=O)N2CCN(C(=O)Cc3ccccc3)CC2)cc1C	21.1	11.1	-3.4	-2.1	-4.2	x	x	x
N/C(=N\OC(=O)CCCc1ccccc1)c1cccc([N+](=O)[O-])c1	2.9	-3.7	13.9	-17.4	-12.8	x	x	x
COc1ccc(NC(=O)CN(C)S(=O)(=O)c2ccc3c(c2)CC(C)N3C(C)=O)cc1OC (stereo not drawn)	4.5	11.5	-2.2	4.8	-2.5	x	x	x
O=C(/C=C/c1ccc(Br)cc1)N1CCN(Cc2ccccc2)CC1	96.0*	5.6	3.7	9.8	-4.1	85.3*	-0.8	-6.9
COc1ccc(OCC(=O)N(C)CC2COc3ccccc3O2)cc1 (stereo not drawn)	45.5*	7.6	-1.4	11.2	3.5	24.1	-0.9	-4.8
COc1ccc(/C=N/NC(=O)CC#N)cc1Oc1nc(Cl)ncc1F	-15.5	0.3	-3.6	9.7	2.8	x	x	x
COc1ccc(-n2c(Cc3cccn3C)nnc2SCC(=O)Nc2cccc(Cl)c2)cc1	47.1*	-6.9	-1.6	4.3	4.7	22.6	-0.7	9.0
NC(COCc1ccccc1)c1csc(NC(=O)Nc2cccc(C(F)(F)F)c2)n1 (stereo not drawn)	3.4	x	x	x	-27.5	x	x	x
Cc1nn(S(=O)(=O)c2ccc(F)cc2)c(C)c1S(=O)(=O)N1CCOCC1	-2.4	3.4	0.8	16.0	4.5	x	x	x
Cc1ccc(N2CC(C(=O)Nc3cc(C)ccc3F)CC2=O)cc1 (stereo not drawn)	53.0*	8.1	-4.3	-3.2	2.2	40.9	1.3	1.3
CCOC(=O)/C(C#N)=C\c1ccc(OC)c(OC)c1	-3.4	7.7	-1.2	-0.7	1.8	x	x	x
CN(NC(=S)Nc1ccc(OC(F)F)cc1)C(=S)Nc1ccc(OC(F)F)cc1	42.8*	19.9	-4.7	20.3	1.5	16.7	1.7	6.3
O=C(CSc1ccc2c(c1)OCCO2)NCCc1ccc(Cl)cc1Cl	62.8*	3.8	-0.5	-19.8	-1.6	27.3	-0.3	-12.3
COc1ccc(/C=C/C(=O)c2ccc(C)c([N+](=O)[O-])c2)cc1O	-11.6	39.5	-2.0	-3.0	9.9	x	x	x
CCCCCn1c(=O)[nH]c2cc(C(=O)NCCCN3CCCCC3CC)ccc2c1=O (stereo not drawn)	-0.8	0.7	-0.5	-24.5	5.8	x	x	x
SMILES	EBI2 antag	CCR6 antag	APJ agonist	APJ antagonist	CXCR6 inh	EBI2 antag conf	EBI2 ag	bGal cs
O=C(c1cc(-c2ccc(Cl)cc2)n[nH]1)N1CCN(C(=O)c2ccco2)CC1	42.4*	-4.7	-2.8	-5.5	-6.9	28.5	2.1	9.4
Cc1ccc(C2=NOC(=O)/C2=C\c2ccccc2)cc1	6.7	7.5	-0.6	8.4	-7.9	x	x	x
Cc1ccc(C(=O)CNc2ccc(Cl)cc2)cc1	57.1*	71.1*	-6.1	101.9*	52.7*	75.8*	-3.1	2.1
COC(=O)C(C#N)c1nc2ccccc2nc1N1CCN(Cc2ccc3c(c2)OCO3)CC1 (stereo not drawn)	x	x	-1.4	-4.9	x	x	x	x
O=C(O)COc1ccccc1/C=C1\C(=O)Nc2ccc(Br)cc21	8.1	11.8	-4.3	5.3	8.9	x	x	x
COc1ccc(N2CCN(S(=O)(=O)CCNC(=O)/C=C/c3ccc4c(c3)OCO4)CC2)cc1	13.4	0.8	-0.7	-27.2	-8.5	x	x	x
O=C(Nc1ccc2ccccc2c1)c1ccc(NS(=O)(=O)c2ccc(Br)s2)cc1	44.2*	0.8	2.7	-31.9	-7.1	15.0	0.5	3.4
COc1ccc([C@H]2CC(=O)C=C(c3ccc(OC)c(F)c3)C2)cc1	51.1*	5.5	-3.5	2.9	4.1	46.2	-1.0	-4.4
COc1cccc(NC(=S)Nc2ccc(Br)cc2Cl)c1	0.6	1.0	-0.7	-3.1	3.9	x	x	x
COc1cc(/C=C/c2ccc3cccc(O)c3n2)c(Br)cc1O	-0.1	x	-5.0	16.9	21.0	x	x	x
O=S(=O)(Cc1cc(Sc2ccc(Cl)cc2)nc(-c2ccccc2)n1)c1ccccc1	30.9	12.0	-0.4	16.5	7.0	x	x	x
Cc1ccc(SCc2ccc(C(=O)N3CCCC3)cc2)cc1	2.6	17.2	-1.0	9.7	-10.9	x	x	x
COc1ccccc1Cc1c(-c2ccc(C#N)cc2)nc2c3ccccc3ccn12	43.0*	x	x	x	1.7	19.3	-0.5	6.9
COc1ccc([C@H]2CC(=O)C=C(c3ccccc3)C2)cc1	41.4*	13.2	-4.3	2.1	2.8	31.5	-1.9	-1.5
O=c1[nH]cnc2c1ncn2[C@@H]1O[C@H](COS(=O)(=O)O)[C@@H](O)[C@H]1O	-0.6	2.9	-2.0	-4.8	-2.3	x	x	x
CC(=O)c1nn(-c2ccc(Br)cc2)cc1C(=O)c1ccccc1	52.2*	4.8	-5.1	9.8	-1.1	42.6	-0.4	8.4
CC(NC(=O)COC(=O)C1CCCCC1)c1ccccc1 (stereo not drawn)	4.7	-3.4	-1.8	7.8	2.5	x	x	x
